1 compound from ChEMBL document CHEMBL4622996, “Discovery of Vixotrigine: A Novel Use-Dependent Sodium Channel Blocker for the Treatment of Trigeminal Neuralgia” (ACS Med Chem Lett, 2020) can be followed below.

Bounds are passed on as bounds.

Series [1] addresses T1, Solute carrier family 22 member 6 (Homo sapiens, UniProt Q4U2R8).
T1 sequence (Q4U2R8 whole entry): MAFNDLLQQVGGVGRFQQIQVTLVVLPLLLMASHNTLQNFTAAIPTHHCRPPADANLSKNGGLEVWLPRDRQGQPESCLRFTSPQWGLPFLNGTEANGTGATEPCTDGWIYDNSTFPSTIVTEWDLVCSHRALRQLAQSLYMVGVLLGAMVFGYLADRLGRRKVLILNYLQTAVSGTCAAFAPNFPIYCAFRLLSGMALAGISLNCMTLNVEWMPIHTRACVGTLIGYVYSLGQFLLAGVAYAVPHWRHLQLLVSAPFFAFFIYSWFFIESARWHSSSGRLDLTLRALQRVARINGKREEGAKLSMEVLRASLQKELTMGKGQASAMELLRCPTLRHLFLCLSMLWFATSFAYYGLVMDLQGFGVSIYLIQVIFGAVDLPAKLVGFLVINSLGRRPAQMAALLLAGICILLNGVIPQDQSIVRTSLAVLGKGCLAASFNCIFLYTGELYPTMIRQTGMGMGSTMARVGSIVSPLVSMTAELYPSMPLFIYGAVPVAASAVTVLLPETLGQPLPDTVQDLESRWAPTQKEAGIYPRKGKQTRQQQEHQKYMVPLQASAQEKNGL
As to the kind of experiment: Inhibition of OAT1 (unknown origin).

In series [2] the target is T2, Solute carrier family 22 member 2 (Homo sapiens, UniProt O15244).
T2 sequence (O15244 whole entry): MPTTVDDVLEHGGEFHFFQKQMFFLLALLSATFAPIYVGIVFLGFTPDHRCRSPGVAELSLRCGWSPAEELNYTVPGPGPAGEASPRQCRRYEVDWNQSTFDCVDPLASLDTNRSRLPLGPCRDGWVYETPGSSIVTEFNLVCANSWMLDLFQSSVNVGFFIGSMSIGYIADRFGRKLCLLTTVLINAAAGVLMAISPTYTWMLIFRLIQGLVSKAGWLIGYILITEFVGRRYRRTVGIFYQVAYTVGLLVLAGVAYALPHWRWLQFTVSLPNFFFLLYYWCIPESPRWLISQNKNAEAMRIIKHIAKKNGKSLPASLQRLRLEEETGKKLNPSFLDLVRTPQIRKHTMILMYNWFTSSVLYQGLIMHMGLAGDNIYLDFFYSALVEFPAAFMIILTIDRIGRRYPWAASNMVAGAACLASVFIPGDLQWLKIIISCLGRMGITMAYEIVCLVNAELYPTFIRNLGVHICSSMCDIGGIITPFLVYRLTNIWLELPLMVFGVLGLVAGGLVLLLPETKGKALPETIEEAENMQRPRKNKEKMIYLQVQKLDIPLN
As to the kind of experiment: Inhibition of OCT2 (unknown origin).

A short description of series [3]: Volume of distribution in steady state in rat at 0.5 mg/kg, iv. The conditions noted are these: in vivo, read-out: Vdss. The class given is ADME, organism-based.
The nature of series [4]: Plasma concentration in rat after measuring the spontaneous locomotor activity at 60 mg/kg, po measured after 60 mins post dose. The class given is ADME, organism-based. In a few lines:
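Male rats, spontaneous locomotor activity test; oral doses 60, 100 or 300 mg/kg given 30 min before the session; plasma sampled 60 min postdose at 60 mg/kg.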

Series [5] concerns the target T3, Solute carrier organic anion transporter family member 1B1 (Homo sapiens, UniProt Q9Y6L6).
T3 sequence (Q9Y6L6 whole entry): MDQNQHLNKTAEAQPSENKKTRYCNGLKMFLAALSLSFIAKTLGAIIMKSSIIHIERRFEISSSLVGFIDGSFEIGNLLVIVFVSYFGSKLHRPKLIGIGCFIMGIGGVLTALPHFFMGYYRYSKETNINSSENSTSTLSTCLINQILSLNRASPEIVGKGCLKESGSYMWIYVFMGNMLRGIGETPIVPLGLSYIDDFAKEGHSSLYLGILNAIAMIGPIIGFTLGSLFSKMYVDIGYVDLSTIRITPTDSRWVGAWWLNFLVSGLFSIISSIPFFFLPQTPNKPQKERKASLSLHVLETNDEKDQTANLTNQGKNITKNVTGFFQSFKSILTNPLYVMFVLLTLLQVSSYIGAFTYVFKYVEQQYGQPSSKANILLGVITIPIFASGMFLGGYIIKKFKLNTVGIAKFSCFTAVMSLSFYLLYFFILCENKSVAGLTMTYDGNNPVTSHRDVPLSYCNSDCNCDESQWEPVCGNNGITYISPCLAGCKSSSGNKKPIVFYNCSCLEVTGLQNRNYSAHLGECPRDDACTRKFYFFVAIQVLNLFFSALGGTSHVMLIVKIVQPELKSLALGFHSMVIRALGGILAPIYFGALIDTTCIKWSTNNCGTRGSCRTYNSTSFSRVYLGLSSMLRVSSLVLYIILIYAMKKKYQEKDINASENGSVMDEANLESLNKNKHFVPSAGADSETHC
Nature of the series: Inhibition of OATP1B1 (unknown origin) upto 100 uM.

Series [6] concerns the target Sodium channel protein type 3 subunit alpha (Homo sapiens, UniProt Q9NY46). As to the kind of experiment: Inhibition of Nav1.3 (unknown origin) expressed in HEK293 cells assessed as 15% inhibition of sodium current incubated for 3 to 3.5 mins by electrophysiology assay. In kind it is cell-based. In a few lines: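 HEK293 cells stably expressing NaV1.3, grown in DMEM-F12 with 10% FBS at 37 °C, dissociated at 50–70% confluency; IonWorksHT planar patch clamp at 21–23 °C, amphotericin perforated access; intracellular K-gluconate 100, KCl 40, MgCl2 3.2, EGTA 3, HEPES 5 mM, pH 7.3.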

The nature of series [7]: Tmax in dog at 3 mg/kg, po. The conditions noted are these: in vivo. The class given is ADME, organism-based, Canis lupus familiaris.
Series [8] is described as follows: Total blood clearance in dog blood at 0.5 mg/kg, iv. The class given is ADME, organism-based, Canis lupus familiaris.
Series [9] can be described thus: Cmax in dog at 3 mg/kg, po. Also on record: dose 3 mg/kg, route oral. To be noted: in vivo. The class given is ADME, organism-based, Canis lupus familiaris.
A short description of series [10]: Tmax in monkey at 3 mg/kg, po. In kind it is ADME, organism-based, Macaca mulatta. To be noted: rhesus monkey, in vivo.
Series [11] deals with T4, Cytochrome P450 2A6 (Homo sapiens, UniProt P11509).
T4 sequence (P11509 whole entry): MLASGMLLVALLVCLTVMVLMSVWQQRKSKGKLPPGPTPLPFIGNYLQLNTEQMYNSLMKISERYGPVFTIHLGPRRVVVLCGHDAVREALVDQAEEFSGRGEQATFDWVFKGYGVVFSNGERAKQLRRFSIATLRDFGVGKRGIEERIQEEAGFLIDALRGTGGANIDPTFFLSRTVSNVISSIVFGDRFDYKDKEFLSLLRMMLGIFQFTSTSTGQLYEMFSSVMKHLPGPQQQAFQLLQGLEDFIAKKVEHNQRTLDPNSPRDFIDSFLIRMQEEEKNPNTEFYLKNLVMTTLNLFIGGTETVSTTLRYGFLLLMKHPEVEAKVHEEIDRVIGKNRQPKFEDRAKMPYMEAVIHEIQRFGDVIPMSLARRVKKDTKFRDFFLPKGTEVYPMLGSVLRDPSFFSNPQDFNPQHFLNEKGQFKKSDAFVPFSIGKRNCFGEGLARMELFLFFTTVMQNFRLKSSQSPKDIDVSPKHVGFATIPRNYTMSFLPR
As to the kind of experiment: Inhibition of CYP2A6 (unknown origin). In kind it is ADME.

Series [12] in a line: Tmax in rat at 3 mg/kg, po. In kind it is ADME, organism-based. To be noted: in vivo.
Series [13] in a line: Apparent permeability in dog MDCK cells at pH 7.4. In kind it is ADME, cell-based, Canis lupus familiaris. In a few lines:
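MDCK cell monolayer permeability measured at pH 7.4, reported as apparent permeability in nm/s.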

Sequence of Sodium channel protein type 3 subunit alpha (Q9NY46 whole entry, looked up): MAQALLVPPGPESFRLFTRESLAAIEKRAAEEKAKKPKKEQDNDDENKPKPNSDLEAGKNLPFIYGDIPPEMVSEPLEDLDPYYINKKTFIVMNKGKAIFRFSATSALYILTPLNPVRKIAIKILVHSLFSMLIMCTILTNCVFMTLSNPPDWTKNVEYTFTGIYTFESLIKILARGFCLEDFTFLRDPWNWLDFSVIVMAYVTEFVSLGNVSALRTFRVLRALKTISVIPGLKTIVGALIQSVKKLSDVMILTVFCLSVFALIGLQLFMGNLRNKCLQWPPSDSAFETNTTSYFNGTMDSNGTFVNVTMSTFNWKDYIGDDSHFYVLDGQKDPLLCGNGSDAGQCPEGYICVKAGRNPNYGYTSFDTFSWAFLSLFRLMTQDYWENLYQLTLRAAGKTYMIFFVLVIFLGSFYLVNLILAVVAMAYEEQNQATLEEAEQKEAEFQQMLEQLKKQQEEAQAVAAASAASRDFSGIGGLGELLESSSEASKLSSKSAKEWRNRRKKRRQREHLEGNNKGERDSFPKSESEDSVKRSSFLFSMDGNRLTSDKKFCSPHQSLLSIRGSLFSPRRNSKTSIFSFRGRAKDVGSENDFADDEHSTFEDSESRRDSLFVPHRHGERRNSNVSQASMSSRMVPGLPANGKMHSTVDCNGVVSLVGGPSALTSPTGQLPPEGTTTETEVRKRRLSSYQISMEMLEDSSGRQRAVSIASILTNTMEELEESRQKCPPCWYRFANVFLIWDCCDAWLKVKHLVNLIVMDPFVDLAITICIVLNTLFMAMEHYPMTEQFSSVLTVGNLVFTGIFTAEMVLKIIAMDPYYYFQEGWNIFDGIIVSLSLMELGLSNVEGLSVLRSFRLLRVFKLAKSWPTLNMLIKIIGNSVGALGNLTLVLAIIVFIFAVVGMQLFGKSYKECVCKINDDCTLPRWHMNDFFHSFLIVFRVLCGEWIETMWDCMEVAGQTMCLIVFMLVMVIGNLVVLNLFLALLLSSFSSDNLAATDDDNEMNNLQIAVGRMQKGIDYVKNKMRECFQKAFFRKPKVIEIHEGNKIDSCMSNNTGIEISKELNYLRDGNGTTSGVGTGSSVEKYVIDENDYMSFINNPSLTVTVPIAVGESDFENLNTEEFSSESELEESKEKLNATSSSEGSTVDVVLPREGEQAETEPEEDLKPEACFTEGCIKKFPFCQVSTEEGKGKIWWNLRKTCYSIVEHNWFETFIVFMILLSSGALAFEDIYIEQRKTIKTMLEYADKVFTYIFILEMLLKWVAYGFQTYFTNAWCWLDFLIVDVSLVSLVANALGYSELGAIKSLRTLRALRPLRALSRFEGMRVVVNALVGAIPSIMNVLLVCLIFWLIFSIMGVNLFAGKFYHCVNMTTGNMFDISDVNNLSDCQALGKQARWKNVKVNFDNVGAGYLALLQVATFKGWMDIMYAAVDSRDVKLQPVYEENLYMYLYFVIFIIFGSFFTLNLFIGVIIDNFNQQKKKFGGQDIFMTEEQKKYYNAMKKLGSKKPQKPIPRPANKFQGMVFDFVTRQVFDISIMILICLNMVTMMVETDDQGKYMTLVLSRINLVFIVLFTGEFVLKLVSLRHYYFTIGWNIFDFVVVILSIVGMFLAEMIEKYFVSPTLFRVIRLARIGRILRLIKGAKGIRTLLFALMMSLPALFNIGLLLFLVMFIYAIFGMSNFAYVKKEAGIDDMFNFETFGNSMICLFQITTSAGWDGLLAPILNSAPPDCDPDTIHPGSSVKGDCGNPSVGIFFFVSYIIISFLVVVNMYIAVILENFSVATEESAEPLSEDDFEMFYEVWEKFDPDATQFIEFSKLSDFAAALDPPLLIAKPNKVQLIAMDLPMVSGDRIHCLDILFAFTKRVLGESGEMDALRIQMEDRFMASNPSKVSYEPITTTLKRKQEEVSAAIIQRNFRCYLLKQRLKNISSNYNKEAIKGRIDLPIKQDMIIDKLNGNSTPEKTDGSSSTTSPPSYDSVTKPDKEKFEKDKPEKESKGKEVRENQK

As a reminder, the Tmax is the time from dosing to the highest level. By clearance is commonly meant a measure of how efficiently the substance is removed, as volume per time. By Cmax is commonly meant the peak of the concentration-time curve. As a reminder, the IC50 is the concentration needed to halve the response being measured. As usually defined, the Papp is the rate of passage across a membrane or cell layer, normalised by area and donor concentration. `Cl.NC(=O)[C@@H]1CC[C@H](c2ccc(OCc3ccccc3F)cc2)N1` [RAXATRIGINE HYDROCHLORIDE]: the “inhibition (INH)” value in series [1], in series [2] and in series [5] was “Not Active” each time. Also, the Vd in [3] worked out at 2 L/kg. This compound also registered a concentration at 1 h in [4] of 13100 ng/mL. Further, the log(activity) in series [6] is -5.5. Further, the Tmax was 45 min in [7], 120 min in series [10] and 30 min in series [12]. In [8], this compound returned a clearance of 12 mL/min/kg. In addition, the Cmax in series [9] was 705 ng/mL. In series [11], this compound had a 50% inhibitory concentration (IC50) of more than 100 µM. For the same compound, in [13], the apparent permeability (Papp) stood at 38.6 ×10⁻⁶ cm/s.
